The full list was thinned out, with hits kept by preference.
HUVEC prolif 384 = blocks proliferation of human endothelial cells; viability, % at 10 µM (by protocol); HUVEC proliferation, CellTiter-Glo luminescence, 72 h; stronger effect = lower value; 86,000 tested, 1.1% active;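 active = viability at or below 30%; inactive = viability above 30%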;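 also: 100% = median luminescence of DMSO-only cell control wells on each plate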
H69AR inhibit = growth inhibitors of human H69AR lung tumor cells | 85,000 tested, 6% active | H69AR lung tumor viability, ATP luminescence, 72 h; stronger effect = lower value | viability, % at 10 µM;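 active = viability at or below 40%; inactive = viability above 40%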;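 also: multidrug resistant small cell line overexpressing MRP-1 efflux transporter; 100% = mean luminescence of untreated control wells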
HCT116 PTEN-null = growth suppressors of cells with PTEN tumor suppressor deletion; HCT116 PTEN-null viability, CellTiter-Glo, 60 h; stronger effect = lower value; viability, % at 10 µM; 140,000 tested, 1.2% active;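 active = viability at or below a set limit, 4 SD under the median of all tested compounds, cut at about 3.7% in these data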;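 also: PTEN knockout HCT116 line with beta catenin targeted HCT116 as companion control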
Fibroblast inh = blocks proliferation of human lung fibroblasts | AID 719 | LL 47 human lung fibroblast viability, ATP luminescence; stronger effect = lower value | 85,000 tested, 1.1% active | viability, % at 10 µM;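 active = viability at or below 50% in the single dose screen; inactive = viability above 50%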;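 also: compound exposure lasted 72 h before the ATP readout; 100% = median luminescence of untreated cell-only wells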
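Test system: LL 47 human lung fibroblasts; Quantity: 1,150 cells/well; Buffer or medium: IMEM plus 15% FBS; Dosing: tenfold compound dosing solution, DMSO at 0.1%; Timing: overnight cell rest, 72 h compound treatment at 37 °C; Detection: ATP-based CellTiter-Glo luminescent readout; Read-out basis: viability percentage against median untreated-cell control; Controls: cell-only wells, no compound.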
bCat KO growth = beta-catenin-lacking colon tumor cell growth suppression | HCT116 beta-catenin knockout viability, CellTiter-Glo, 60 h; stronger effect = lower value | viability, % at 10 µM | 140,000 tested, 1.5% active | AID 818;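 active = viability at or under a set limit, the compound median less 4 SD, cut at about 6% in these data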;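 also: 0% = Hyamine 1622 control at 20 µM and 100% = untreated cell control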
Starred values were filed as active, the others as inactive; nt = not tested or not shown.

SMILES | HUVEC prolif 384 | H69AR inhibit | HCT116 PTEN-null | Fibroblast inh | bCat KO growth
COc1ccc(CCn2c(N)c(C(=O)NCc3ccco3)c3nc4ccccc4nc32)cc1OC | 80.5 | 24.1* | 25.4 | 111.3 | 35.4
Cc1ccc(S(=O)(=O)N2CCC(C(=O)Nc3nnc(-c4ccco4)s3)CC2)cc1 | 61.2 | 37.8* | 99.7 | 67.0 | 91.6
CSc1nncc(=O)[nH]1 | 105.3 | 108.9 | 43.8 | 3.6* | 52.1
Cc1nc([N+](=O)[O-])c(Br)n1CC(=O)c1ccccc1 | 77.3 | 34.7* | 33.5 | 86.6 | 47.4
CCCCCC(C)NC(=S)NC(=O)c1cc(S(=O)(=O)N2CCOCC2)ccc1C (configuration not stated) | nt | nt | 44.7 | nt | 25.9
O=C(COC(=O)c1nc(-c2ccccc2)n(-c2cccc(C(F)(F)F)c2)n1)NCc1cccs1 | nt | nt | 102.7 | nt | 99.2
C=CCNC(=O)c1c(N)n(-c2ccc3c(c2)OCO3)c2nc3ccccc3nc12 | 37.0 | 12.7* | 38.4 | 30.7* | 65.4
CCCC(=O)Nc1ccc(C(=O)NNC(=O)COc2ccc(Br)c(C)c2)cc1 | nt | nt | 97.4 | nt | 100.5
Cc1nc(N)sc1-c1csc(Nc2ccccn2)n1 | 88.6 | 71.6 | 93.7 | 93.1 | 93.7
COc1ccc(NC(=O)CSc2nc(C)c3c(c2C#N)CCCC3)cc1 | 101.9 | 99.8 | 84.1 | 103.3 | 80.5
CC(C)N1CC(O)=C(c2nc3ccccc3c(=O)[nH]2)C1=N | 87.3 | 92.6 | 79.1 | 99.3 | 82.4
CCOC(=O)COc1ccc(S(=O)(=O)N2CCc3ccccc3C2)cc1 | 6.2* | 92.3 | 87.8 | 61.3 | 87.0
CCNC(=O)c1c(NC(=O)C2COc3ccccc3O2)sc2c1CCCC2 (configuration not stated) | 54.0 | 71.7 | 72.1 | 86.5 | 84.5
CCCCCCCn1c(=N)n(CC(=O)c2ccco2)c2ccccc21 | 43.2 | 24.2* | 2.0* | 64.6 | 4.7*
CCOc1ccc(OCC)c(NC(=O)CN2CCN(c3cccc(C)c3)CC2)c1 | 105.8 | 71.2 | 92.7 | 97.6 | 87.6
Cc1ccc(Nc2cc(C)nn2-c2nc(C)cc(C)n2)cc1 | 80.8 | 13.5* | 27.3 | 89.5 | 20.9
Cc1nn2c(N3CCN(C(=O)c4ccco4)CC3)cc(C(C)(C)C)nc2c1-c1ccc(Cl)cc1 | nt | nt | 67.5 | nt | 79.1
O=C(CSc1nnc2n1CCCN2C(=S)Nc1ccc(Cl)cc1)c1ccccc1 | 43.7 | 26.1* | 64.2 | 66.5 | 62.8
O=C(NC(CSCc1ccccc1)C(=O)N/N=C/c1ccc(O)cc1O)c1ccc([N+](=O)[O-])cc1 (configuration not stated) | 7.6* | 30.1* | 3.0* | 24.9* | 2.9*
CC(C)n1cc(NC(=O)c2cc(-c3ccccc3)on2)cn1 | 69.6 | 20.5* | 25.4 | 73.5 | 23.6
Cc1cc(Cl)ccc1NC(=S)NCc1ccccc1Cl | nt | nt | 60.8 | nt | 72.0
N#Cc1ccsc1NC(=O)CN1CCN(S(=O)(=O)c2ccccc2C(F)(F)F)CC1 | nt | nt | 74.0 | nt | 82.9
O=C1N=C(N2CCOCC2)S/C1=C1\C(=O)N(Cc2ccccc2)c2ccccc21 | 55.4 | 28.9* | 69.7 | 76.7 | 80.3
COc1cccc(N2CC(O)=C(c3nc4ccccc4c(=O)[nH]3)C2=N)c1 | 61.7 | 28.9* | 16.7 | 66.3 | 18.0
O=C(NN1C(=O)C2C3CCC(O3)C2C1=O)c1ccco1 (configuration not stated) | nt | nt | 102.0 | nt | 106.1
SMILES | HUVEC prolif 384 | H69AR inhibit | HCT116 PTEN-null | Fibroblast inh | bCat KO growth
Cc1ccc2[nH]c3c(c2c1)CCc1cn[nH]c1-3 | 69.5 | 38.9* | 61.9 | 98.5 | 51.0
C=CCOC(=O)C1=C(C)NC(SCC(=O)N(CC)CC)=C(C#N)C1c1ccco1 (configuration not stated) | 94.0 | 35.4* | 73.4 | 94.7 | 89.4
C=CCn1c(SCC(=O)Nc2cc(C)on2)nc2sc3c(c2c1=O)CCCC3 | nt | nt | 67.1 | nt | 74.5
O=C(Sc1nnnn1C1CCCCC1)c1cccs1 | 106.5 | 35.0* | 110.3 | nt | 102.8
CCOC(=O)c1c(C)[nH]c(C(=O)OCC(=O)Nc2cc(C)ccc2OC)c1C | 30.8 | 15.8* | 12.5 | 23.5* | 2.2*
CCNc1nc(N)c(C(=O)c2ccc(Cl)s2)s1 | 68.7 | 28.5* | 17.4 | 83.1 | 24.7
O=C(Cn1nnc(-c2ccccc2NC(=O)c2ccco2)n1)NC1CCCCC1 | 95.2 | 81.9 | 76.8 | 88.3 | 92.7
COc1cc(OC)cc(C(=O)NCCCN2CCN(CCCNC(=O)c3cc(OC)cc(OC)c3)CC2)c1 | nt | nt | 85.9 | nt | 74.5
CC(NC(=O)C(C(=O)c1cccc([N+](=O)[O-])c1)n1cc(Cl)ccc1=O)c1ccccc1 (configuration not stated) | nt | nt | 97.3 | nt | 94.8
COc1ccc(NC(=O)c2cc(-c3ccccc3)oc2C)cc1 | nt | nt | 97.7 | nt | 101.0
Cc1ccc(Cl)cc1N1CCN(C(=O)Cc2cn(C)c3ccccc23)CC1 | 77.1 | 33.9* | 51.5 | 83.3 | 56.0
CC(C)(C)c1ccc(C(=O)NCCCN2CCN(CCCNC(=O)c3ccc(C(C)(C)C)cc3)CC2)cc1 | nt | nt | 1.8* | nt | 1.3*
CCc1ccc2nc(NC(=O)c3cc(C)on3)sc2c1 | 70.8 | 17.3* | 24.5 | 74.9 | 31.2
CCC1(C)Cc2c(sc3nc(NN)n(C)c(=O)c23)CO1 (configuration not stated) | 76.7 | 12.4* | 59.6 | 88.7 | 37.2
COc1ccc(-c2nc(Cn3c(SCc4cccc(F)c4)nc4ccncc43)c(C)o2)cc1OC | 57.5 | 53.9 | 68.2 | 86.8 | 64.5
O=C1NC(c2ccncc2)Nc2ccccc21 (configuration not stated) | 113.0 | 102.9 | 95.7 | 93.3 | 100.2
CCOc1ccc(-c2csc(/C(C#N)=C\c3ccc(O)c([N+](=O)[O-])c3)n2)cc1 | nt | nt | 4.5 | nt | 5.5*
O=C(C1CC1)N1CCC(c2nc(-c3ccc(S(=O)(=O)N4CCCC4)cc3)no2)CC1 | 98.3 | 92.8 | 71.7 | 109.2 | 97.0
CCc1nnc(NC(=O)CSc2nc(C)c3c(c2C#N)CCCC3)s1 | 59.3 | 24.2* | 38.8 | 93.8 | 57.9
CCCCC1CC1C(=O)Nc1ccc(OC)c(OC)c1 (configuration not stated) | 79.8 | 80.0 | 96.5 | 100.5 | 93.9
CCCC(=O)C1=C(O)C(C(=O)OC)C(C)(C)CC1=Nc1ccc(N)cc1 (configuration not stated) | 95.1 | 81.2 | 86.9 | 97.0 | 88.9
CCCCn1c(SCC(=O)c2ccccc2)nc2c1c(=O)[nH]c(=O)n2C | 82.7 | 78.4 | 52.2 | 100.6 | 49.7
O=C(CSc1nnc2scc(-c3ccccc3)n12)Nc1nsc(-c2ccccc2)n1 | 86.6 | 38.4* | 61.8 | 109.5 | 72.5
CC(C)NC(=O)c1ccc2c(c1)S(=O)(=O)c1ccccc1C2=O | 105.2 | 82.6 | 102.4 | 106.8 | 104.2
Cc1ccc(/C=c2\s/c(=C(/C#N)C(=O)N3CCCC3)n(Cc3ccco3)c2=O)s1 | 58.5 | 36.7* | 48.1 | 96.8 | 53.6
CCN1CCCC1CNC(=O)C(=O)Nc1ccccc1OC (configuration not stated) | nt | nt | 98.2 | nt | 101.7
COc1ccc2ccccc2c1/C=N\n1c(C)cc(C)c(C(N)=O)c1=O | nt | nt | 102.3 | nt | 113.0
COc1ccc(-c2nnc(CSc3nc4ccccc4c(=O)n3C)o2)cc1OC | 80.9 | 59.7 | 72.9 | 94.7 | 70.9

Compound activity: PubChem BioAssay, SRMLSC
